Measurements reported in publication PMC5914179 (Advanced functional materials, 2016).

How the values were obtained:
thrombin = thrombin (Homo sapiens, UniProt P00734); test: Sensor cleavage during CaCl2-activated clotting of human plasma/serum; type: biochemical; settings: control human plasma + CaCl2, PEG-T1Q sensor
recombinant human MMP9 = recombinant human MMP9 (Homo sapiens, UniProt P14780); test: In vitro cleavage assay; type: biochemical; settings: inhibitor 5 μM final, ~100 nM MMP9, PEG-M1Q 1 μM by peptide
Summary of the method: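 Quenched fluorogenic PEG-peptide substrate at 1 × 10^-6 M by peptide, incubated with recombinant human MMP9 (≈100 × 10^-9 M working concentration), with or without MMP inhibitor. Fluorescence dequenching monitored over time on a microplate reader.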

Chain of recombinant human MMP9 (P14780 94-707): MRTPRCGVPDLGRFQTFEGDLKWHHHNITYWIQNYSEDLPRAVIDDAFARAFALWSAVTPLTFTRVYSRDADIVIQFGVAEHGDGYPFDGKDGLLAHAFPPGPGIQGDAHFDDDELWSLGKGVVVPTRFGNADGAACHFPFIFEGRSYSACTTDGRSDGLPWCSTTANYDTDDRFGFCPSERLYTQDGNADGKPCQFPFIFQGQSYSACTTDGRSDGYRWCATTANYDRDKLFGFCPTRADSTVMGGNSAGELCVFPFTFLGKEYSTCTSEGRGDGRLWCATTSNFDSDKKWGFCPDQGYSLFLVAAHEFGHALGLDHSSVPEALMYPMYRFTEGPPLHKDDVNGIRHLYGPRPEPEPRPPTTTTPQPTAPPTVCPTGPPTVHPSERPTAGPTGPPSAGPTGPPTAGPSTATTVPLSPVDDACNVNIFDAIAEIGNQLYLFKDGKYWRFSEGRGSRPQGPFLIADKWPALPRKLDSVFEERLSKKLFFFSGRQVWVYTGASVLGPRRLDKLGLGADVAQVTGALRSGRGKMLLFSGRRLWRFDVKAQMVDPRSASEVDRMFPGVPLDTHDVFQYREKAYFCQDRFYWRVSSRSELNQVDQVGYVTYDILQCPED

| Structure (SMILES) | effect of thrombin inhibitor on CaCl2-induced fluorescence increase of PEG-T1Q (thrombin) | effect of MMP inhibitor on MMP9 proteolysis of PEG-M1Q (recombinant human MMP9) |
| --- | --- | --- |
| CC1CNc2c(cccc2S(=O)(=O)N[C@@H](CCCNC(=N)N)C(=O)N2CC[C@@H](C)C[C@@H]2C(=O)O)C1 (some centres unmarked) [Argatroban] | eliminated the fluorescence increase | – |
| CNC(=O)[C@@H](NC(=O)[C@H](CC(C)C)[C@H](O)C(=O)NO)C(C)(C)C [Marimastat] | – | abrogated |
